This note sets out measurements from ChEMBL document CHEMBL1165965, “Synthesis and structure-activity relationships of 1,2,3,4-tetrahydropyrido[2,3-b]pyrazines as potent and selective inhibitors of the anaplastic lymphoma kinase” (Bioorg Med Chem, 2010).

Assay [1] has as its target Tyrosine-protein kinase JAK2 (Homo sapiens) (UniProt O60674). Nature of the assay: Inhibition of JAK2 JH1 catalytic domain at 1 uM. A digest of the protocol:
(§1)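 Single-concentration screen on the Ambit KINOMEscan platform, run against a panel of 250–400 kinases. Per-kinase inhibition was also summarized as S(90), the fraction of kinases inhibited by more than 90%.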

Assay [2] deals with T1, Mitogen-activated protein kinase 12 (Homo sapiens) (UniProt P53778).
T1 sequence (whole entry): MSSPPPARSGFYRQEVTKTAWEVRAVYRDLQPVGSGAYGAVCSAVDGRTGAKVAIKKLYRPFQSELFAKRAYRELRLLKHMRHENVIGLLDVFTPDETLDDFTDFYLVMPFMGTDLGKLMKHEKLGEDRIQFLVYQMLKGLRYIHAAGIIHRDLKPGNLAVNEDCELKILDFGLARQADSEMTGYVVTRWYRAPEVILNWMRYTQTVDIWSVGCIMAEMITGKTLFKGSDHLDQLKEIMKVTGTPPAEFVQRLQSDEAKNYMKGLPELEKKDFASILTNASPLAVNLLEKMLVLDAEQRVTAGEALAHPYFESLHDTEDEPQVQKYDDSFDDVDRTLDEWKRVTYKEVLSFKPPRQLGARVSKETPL
Nature of the assay: Inhibition of p38-gamma at 1 uM.

Assay [3] deals with 5'-AMP-activated protein kinase catalytic subunit alpha-1 (Homo sapiens) (UniProt Q13131). Nature of the assay: Inhibition of AMPK-alpha1 at 1 uM. A digest of the protocol: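 Ambit KINOMEscan screen at a single concentration across a 250–400 kinase panel, recorded as percent inhibition. Selectivity was expressed as S(90), the fraction of kinases inhibited >90%.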
5'-AMP-activated protein kinase catalytic subunit alpha-1 (Homo sapiens), sequence (Q13131 whole entry, looked up, canonical isoform): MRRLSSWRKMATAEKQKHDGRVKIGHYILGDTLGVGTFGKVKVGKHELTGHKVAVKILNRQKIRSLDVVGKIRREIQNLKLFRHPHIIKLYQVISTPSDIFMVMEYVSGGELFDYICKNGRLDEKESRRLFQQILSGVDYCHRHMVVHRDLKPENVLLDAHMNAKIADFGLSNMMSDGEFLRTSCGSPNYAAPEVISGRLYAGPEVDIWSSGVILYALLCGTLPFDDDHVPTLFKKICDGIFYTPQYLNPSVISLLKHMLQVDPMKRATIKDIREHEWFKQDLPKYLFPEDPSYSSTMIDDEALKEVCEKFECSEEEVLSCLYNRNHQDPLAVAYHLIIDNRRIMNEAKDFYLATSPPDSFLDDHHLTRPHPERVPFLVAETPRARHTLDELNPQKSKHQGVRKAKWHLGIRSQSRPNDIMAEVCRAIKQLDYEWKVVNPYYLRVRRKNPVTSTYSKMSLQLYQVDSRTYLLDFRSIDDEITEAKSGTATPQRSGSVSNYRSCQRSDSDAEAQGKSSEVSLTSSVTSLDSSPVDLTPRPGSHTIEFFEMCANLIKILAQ
In assay [4] the test system is Phosphatidylinositol 4,5-bisphosphate 3-kinase catalytic subunit alpha isoform (Homo sapiens), P42336 [H1047Y]. Nature of the assay: Inhibition of PIK3CA H1047Y mutant at 1 uM.
Phosphatidylinositol 4,5-bisphosphate 3-kinase catalytic subunit alpha isoform (Homo sapiens), P42336 [H1047Y], sequence (P42336 whole entry H1047Y, canonical isoform): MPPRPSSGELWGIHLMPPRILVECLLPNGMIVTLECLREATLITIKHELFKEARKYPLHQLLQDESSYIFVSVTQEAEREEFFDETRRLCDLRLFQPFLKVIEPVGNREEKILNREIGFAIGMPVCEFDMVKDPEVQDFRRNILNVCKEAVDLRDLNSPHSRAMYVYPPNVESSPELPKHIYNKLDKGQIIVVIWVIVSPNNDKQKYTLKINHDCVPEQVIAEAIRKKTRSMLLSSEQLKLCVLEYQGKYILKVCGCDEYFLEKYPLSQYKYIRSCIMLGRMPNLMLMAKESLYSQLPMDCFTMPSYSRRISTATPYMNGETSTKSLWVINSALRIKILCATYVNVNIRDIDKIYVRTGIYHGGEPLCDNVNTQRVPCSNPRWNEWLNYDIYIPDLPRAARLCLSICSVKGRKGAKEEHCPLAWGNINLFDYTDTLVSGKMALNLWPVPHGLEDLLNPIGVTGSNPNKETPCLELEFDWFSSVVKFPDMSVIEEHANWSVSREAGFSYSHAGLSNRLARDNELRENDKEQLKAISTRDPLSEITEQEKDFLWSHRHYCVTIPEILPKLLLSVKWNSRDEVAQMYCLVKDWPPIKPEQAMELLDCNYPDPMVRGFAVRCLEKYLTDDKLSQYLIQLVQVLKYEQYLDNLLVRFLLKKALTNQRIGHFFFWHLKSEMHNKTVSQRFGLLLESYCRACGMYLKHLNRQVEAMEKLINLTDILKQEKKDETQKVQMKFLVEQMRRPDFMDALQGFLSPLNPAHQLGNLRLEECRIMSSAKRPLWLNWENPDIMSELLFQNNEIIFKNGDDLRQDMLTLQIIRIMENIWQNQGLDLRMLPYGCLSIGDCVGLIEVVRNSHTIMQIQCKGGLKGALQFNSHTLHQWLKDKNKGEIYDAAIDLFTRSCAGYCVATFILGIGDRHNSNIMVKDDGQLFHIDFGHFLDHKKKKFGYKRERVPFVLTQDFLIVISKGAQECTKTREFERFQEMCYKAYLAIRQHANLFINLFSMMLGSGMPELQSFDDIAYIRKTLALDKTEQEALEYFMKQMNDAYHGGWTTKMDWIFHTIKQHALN
Assay [5] concerns the target Mitogen-activated protein kinase 4 (Homo sapiens) (UniProt P31152). Nature of the assay: Inhibition of ERK4 at 1 uM.
The target of assay [6] is T2, Mitogen-activated protein kinase kinase kinase 13 (Homo sapiens) (UniProt O43283).
T2 sequence (whole entry): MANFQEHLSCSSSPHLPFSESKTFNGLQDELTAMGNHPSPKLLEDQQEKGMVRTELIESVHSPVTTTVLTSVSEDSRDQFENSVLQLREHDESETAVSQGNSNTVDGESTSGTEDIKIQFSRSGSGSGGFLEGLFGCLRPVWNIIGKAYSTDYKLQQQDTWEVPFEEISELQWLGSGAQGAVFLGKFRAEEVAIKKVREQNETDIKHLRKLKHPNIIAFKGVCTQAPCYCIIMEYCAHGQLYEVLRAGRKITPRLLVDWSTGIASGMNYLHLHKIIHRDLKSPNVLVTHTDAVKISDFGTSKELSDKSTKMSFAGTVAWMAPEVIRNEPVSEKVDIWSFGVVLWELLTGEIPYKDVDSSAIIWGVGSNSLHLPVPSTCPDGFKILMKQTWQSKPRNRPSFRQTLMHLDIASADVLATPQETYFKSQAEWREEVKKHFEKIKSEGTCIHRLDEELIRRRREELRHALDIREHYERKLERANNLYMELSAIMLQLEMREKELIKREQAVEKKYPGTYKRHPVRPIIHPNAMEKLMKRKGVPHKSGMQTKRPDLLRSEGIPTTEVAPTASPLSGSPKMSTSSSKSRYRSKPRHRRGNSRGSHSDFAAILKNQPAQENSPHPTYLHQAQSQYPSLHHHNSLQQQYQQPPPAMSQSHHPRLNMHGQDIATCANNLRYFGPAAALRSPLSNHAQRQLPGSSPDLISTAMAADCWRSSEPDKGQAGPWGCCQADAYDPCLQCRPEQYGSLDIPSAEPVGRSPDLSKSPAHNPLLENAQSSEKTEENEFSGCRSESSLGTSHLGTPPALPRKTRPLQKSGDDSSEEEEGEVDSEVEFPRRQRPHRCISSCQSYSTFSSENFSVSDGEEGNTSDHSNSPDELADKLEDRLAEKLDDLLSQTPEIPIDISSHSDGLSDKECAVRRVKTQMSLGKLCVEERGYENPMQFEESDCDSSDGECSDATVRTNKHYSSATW
Nature of the assay: Inhibition of LZK at 1 uM.

The test system of assay [7] is eIF-2-alpha kinase GCN2 (Homo sapiens), Q9P2K8 [S808G]. Nature of the assay: Inhibition of GCN2 domian 2 S808G mutant at 1 uM. A digest of the protocol: as §1
eIF-2-alpha kinase GCN2 (Homo sapiens), Q9P2K8 [S808G], sequence (Q9P2K8 whole entry S808G): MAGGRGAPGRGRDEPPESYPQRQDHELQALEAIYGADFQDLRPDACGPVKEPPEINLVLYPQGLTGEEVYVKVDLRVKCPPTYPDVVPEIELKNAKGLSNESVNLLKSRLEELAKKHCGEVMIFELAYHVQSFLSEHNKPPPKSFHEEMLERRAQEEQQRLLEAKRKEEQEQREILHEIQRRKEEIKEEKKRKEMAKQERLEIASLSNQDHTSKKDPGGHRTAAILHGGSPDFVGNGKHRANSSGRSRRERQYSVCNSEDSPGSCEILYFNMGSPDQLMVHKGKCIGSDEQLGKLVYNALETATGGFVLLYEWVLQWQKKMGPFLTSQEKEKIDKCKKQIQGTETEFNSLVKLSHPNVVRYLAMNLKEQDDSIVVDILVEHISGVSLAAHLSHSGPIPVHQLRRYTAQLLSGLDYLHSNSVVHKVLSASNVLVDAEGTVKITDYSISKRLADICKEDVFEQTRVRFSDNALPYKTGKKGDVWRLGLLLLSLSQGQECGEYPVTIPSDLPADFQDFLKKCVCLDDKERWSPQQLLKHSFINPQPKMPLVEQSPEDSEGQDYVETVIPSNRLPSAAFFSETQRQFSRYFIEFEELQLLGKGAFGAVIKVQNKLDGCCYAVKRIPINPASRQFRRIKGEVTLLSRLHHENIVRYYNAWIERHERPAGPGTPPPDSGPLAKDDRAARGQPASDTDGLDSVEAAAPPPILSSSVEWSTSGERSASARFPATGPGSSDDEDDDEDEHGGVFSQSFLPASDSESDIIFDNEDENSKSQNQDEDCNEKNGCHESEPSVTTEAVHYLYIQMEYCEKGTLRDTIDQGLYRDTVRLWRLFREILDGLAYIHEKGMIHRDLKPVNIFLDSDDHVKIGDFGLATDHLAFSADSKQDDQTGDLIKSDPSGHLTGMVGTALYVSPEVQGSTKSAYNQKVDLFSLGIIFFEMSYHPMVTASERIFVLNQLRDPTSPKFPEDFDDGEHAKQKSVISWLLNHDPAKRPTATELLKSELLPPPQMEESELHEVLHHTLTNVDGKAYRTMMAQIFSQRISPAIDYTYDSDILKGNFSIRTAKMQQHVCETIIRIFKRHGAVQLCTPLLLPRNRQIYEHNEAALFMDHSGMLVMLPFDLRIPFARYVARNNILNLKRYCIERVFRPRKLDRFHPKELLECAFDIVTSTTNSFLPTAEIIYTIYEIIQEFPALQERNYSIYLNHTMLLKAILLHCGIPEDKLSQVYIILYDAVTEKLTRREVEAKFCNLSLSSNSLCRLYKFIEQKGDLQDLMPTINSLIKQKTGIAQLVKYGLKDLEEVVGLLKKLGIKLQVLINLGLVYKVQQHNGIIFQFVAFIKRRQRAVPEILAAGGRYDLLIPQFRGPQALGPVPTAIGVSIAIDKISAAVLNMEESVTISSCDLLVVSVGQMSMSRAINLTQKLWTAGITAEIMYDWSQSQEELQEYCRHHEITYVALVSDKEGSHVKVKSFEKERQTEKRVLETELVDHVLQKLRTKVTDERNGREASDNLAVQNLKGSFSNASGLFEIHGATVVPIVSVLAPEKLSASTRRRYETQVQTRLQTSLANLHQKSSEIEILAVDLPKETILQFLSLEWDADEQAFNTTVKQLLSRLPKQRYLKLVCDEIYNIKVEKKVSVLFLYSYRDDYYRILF
For assay [8], the target named is T3, Serine/threonine-protein kinase Nek2 (Homo sapiens) (UniProt P51955).
T3 sequence (whole entry): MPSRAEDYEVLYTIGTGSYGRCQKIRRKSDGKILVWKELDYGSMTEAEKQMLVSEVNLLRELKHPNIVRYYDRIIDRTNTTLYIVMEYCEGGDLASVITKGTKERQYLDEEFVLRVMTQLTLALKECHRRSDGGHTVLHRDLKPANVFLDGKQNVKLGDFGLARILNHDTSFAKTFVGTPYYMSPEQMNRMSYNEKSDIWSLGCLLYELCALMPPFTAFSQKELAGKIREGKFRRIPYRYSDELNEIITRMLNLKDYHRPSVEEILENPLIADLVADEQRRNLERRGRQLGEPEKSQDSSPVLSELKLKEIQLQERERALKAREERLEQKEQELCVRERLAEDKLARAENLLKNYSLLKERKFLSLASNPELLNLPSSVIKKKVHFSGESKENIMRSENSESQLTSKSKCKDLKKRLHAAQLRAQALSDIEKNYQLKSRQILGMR
Nature of the assay: Inhibition of NEK2 at 1 uM.

The target in assay [9] is Macrophage colony-stimulating factor 1 receptor (Homo sapiens) (UniProt P07333). Nature of the assay: Inhibition of CSF1R at 1 uM. In short, it runs like this:
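Single-concentration screen using Ambit Bioscience KINOMEscan technology across a panel of 250–400 kinases. Per-kinase inhibition from this screen was summarized as S(90), the fraction of kinases inhibited by more than 90%.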

Usually inhibition stands for how much of the control response was suppressed.

The structures appear in SMILES notation. Where only a bound is given, the exact number is not on record here.

Macrophage colony-stimulating factor 1 receptor (Homo sapiens), sequence (P07333 whole entry): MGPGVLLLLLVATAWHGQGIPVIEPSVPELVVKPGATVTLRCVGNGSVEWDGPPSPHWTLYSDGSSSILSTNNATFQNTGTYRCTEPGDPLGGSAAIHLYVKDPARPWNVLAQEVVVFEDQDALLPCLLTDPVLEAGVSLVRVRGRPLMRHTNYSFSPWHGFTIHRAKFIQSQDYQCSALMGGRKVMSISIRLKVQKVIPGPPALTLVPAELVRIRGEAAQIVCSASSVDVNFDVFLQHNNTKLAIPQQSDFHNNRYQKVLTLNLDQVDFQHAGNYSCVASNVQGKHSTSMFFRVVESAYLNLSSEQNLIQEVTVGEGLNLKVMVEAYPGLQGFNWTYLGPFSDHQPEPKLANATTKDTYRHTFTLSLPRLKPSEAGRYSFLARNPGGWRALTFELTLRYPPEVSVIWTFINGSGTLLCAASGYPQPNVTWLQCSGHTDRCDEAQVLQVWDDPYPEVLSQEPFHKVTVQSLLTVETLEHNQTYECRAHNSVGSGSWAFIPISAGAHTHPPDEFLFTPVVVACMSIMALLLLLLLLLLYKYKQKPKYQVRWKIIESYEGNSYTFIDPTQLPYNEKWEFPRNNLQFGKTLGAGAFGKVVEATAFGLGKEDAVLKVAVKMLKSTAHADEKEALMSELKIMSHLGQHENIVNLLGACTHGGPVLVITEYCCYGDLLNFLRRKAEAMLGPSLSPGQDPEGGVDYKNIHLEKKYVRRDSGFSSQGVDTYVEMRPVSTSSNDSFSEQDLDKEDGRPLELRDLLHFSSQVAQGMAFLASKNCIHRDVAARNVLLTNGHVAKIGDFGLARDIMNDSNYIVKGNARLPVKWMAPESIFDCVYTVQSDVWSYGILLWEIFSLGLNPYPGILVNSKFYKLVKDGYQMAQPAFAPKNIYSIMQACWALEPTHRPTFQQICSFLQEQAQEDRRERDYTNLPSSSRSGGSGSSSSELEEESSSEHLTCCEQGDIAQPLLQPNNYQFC
Mitogen-activated protein kinase 4 (Homo sapiens), sequence (P31152 whole entry): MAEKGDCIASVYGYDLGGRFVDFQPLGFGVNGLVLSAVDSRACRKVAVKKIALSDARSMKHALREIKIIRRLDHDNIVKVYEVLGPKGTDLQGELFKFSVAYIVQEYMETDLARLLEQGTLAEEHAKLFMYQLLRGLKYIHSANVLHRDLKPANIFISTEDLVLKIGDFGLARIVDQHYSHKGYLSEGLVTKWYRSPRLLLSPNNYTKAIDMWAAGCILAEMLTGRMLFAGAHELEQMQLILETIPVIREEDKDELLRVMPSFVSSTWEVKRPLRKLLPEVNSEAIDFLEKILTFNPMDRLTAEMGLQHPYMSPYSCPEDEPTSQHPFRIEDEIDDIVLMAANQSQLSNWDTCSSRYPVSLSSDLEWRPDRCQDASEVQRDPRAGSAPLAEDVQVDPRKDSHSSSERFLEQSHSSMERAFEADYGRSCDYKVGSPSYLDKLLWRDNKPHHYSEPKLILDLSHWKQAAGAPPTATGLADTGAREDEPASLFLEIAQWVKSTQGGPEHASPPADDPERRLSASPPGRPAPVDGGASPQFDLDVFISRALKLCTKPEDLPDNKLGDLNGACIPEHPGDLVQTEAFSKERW

As to `FC(F)(F)c1ccc(Cl)cc1CN1CCNc2ncc(-c3ccnc(N4CCNCC4)c3)cc21`, the inhibition in [1] was 97%; in assay [2], < 50%; in assay [3] it was 66%; in assay [4] it was < 50%; in assay [5], < 50%; in [6] it was < 50%. Moreover, the inhibition was < 50% in [7], < 50% in assay [8] and 99% in assay [9].
For the molecule `CN1CCN(c2ccc(-c3cnc4c(c3)N(Cc3cc(Cl)ccc3Cl)CCN4)cn2)CC1`, the inhibition is 95% in [1]; < 50% in assay [2]; < 50% in assay [3]; < 50% in assay [4]; < 50% in assay [5]; < 50% in assay [6]. Also, the inhibition in assay [7] is < 50%; in assay [8], < 50%; in assay [9], 88%.
Regarding `COC1CCN(C(=O)c2ccc(-c3cnc4c(c3)N(Cc3cc(Cl)ccc3C(F)(F)F)CCN4)cc2)CC1`, the inhibition in [2] is < 50%; in [3] it was < 50%; in assay [7], < 50%; in assay [8] it was < 50%; in [9], 74.2%.
With `O=C(c1ccc(-c2cnc3c(c2)N(Cc2cc(Cl)ccc2C(F)(F)F)CCN3)cc1)N1CCCCC1`, the inhibition was 96.3% in assay [1]; < 50% in [2]; < 50% in assay [3]; < 50% in assay [7]; < 50% in assay [8]; < 50% in assay [9].
Turning to `O=C(O)c1ccc(-c2cnc3c(c2)N(Cc2cc(Cl)ccc2C(F)(F)F)CCN3)cc1`, the inhibition in assay [1] was 95.1%; in assay [2] it was < 50%; in [3] it was < 50%; in assay [7] it was < 50%; in assay [8], < 50%; in [9], < 50%.
Turning to `CN1CCN(c2ccc(-c3cnc4c(c3)N(Cc3cc(F)ccc3F)CCN4)cn2)CC1`, the inhibition was 94.7% in assay [1]; < 50% in [2]; < 50% in assay [3]; < 50% in assay [4]; < 50% in assay [5]; < 50% in [6]. The inhibition in assay [7], in assay [8] and in assay [9] was < 50% in each case.
For `O=C(c1ccc(-c2cnc3c(c2)N(Cc2cc(Cl)ccc2C(F)(F)F)CCN3)cc1)N1CCC(N2CCCC2)CC1`, the inhibition was 99.5% in assay [1]; < 50% in assay [2]; < 50% in assay [3]; < 50% in [7]; < 50% in assay [8]; 96.6% in [9].
As for `CN1CCN(c2ccc(-c3cnc4c(c3)N(Cc3c(F)ccc(F)c3Cl)CCN4)cn2)CC1`, the inhibition in assay [1] is 77%; in assay [2] it was < 50%; in assay [3], < 50%; in assay [4], < 50%; in assay [5], < 50%; in [6], < 50%. In addition, the inhibition was < 50% in assay [7], < 50% in assay [8] and 96% in assay [9].
For the molecule `CC(=O)N1CCN(c2cc(-c3cnc4c(c3)N(Cc3cc(Cl)ccc3C(F)(F)F)CCN4)ccn2)CC1`, the inhibition in assay [1] was 96%; in assay [2] it was < 50%; in assay [3] it was < 50%; in assay [4], < 50%; in assay [5] it was < 50%; in [6], < 50%. For the same molecule, the inhibition in assay [7] was < 50%; in [8], < 50%; in assay [9] it was 93%.
Consider `CN1CCN(c2ccc(-c3cnc4c(c3)N(Cc3cc(Cl)ccc3C(F)(F)F)CCN4)cn2)CC1`, for which the inhibition in assay [1] was 94%; in [2] it was < 50%; in assay [3], < 50%; in assay [4], < 50%; in assay [5] it was < 50%; in assay [6], < 50%. Moreover, the inhibition in [7] is < 50%; in [8], < 50%; in assay [9], 88%.
